Data on six compounds can be found in ChEMBL document CHEMBL1124568, “2,4-Diamino-5-benzylpyrimidines as antibacterial agents. 13. Some alkenyl derivatives with high in vitro activity against anaerobic organisms” (J Med Chem, 1989).

One series deals with Clostridium perfringens. As to the kind of experiment: Ratio of antibacterial (Clostridium perfringens) activities compared to that of trimethoprim and metronidazole. Type of series: functional.
Series [1] deals with Streptococcus pyogenes. As to the kind of experiment: Antibacterial ([…] CN10) activity compared to trimethoprim. Type of series: functional. In short, it runs like this: (§1)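 Each MIC is divided by the MIC of trimethoprim run alongside. Serial dilutions were normally 0.1, 0.3, 1, 3, 10, etc., and occasionally 1, 5 and 10. For E. coli the value is the average over six strains.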

Series [2] has as its system Klebsiella pneumoniae. The experiment in a line: Antibacterial (Klebsiella pneumoniae CN3632) activity compared to trimethoprim. Format: functional. In short, it runs like this: as §1
In another series the test system is Clostridioides difficile. The experiment in a line: Ratio of antibacterial (Clostridium difficile) activities compared to that of trimethoprim and metronidazole. Type of series: functional.
The nature of series [3]: Antibacterial (Salmonella typhi CN512) activity compared to trimethoprim. Type of series: functional, salmonella typhosa.
In a further series the test system is Shigella flexneri. As to the kind of experiment: Antibacterial (Shigella flexneri CN6007) activity compared to trimethoprim. Format: functional. In short, it runs like this: as §1
Series [4] has as its system Proteus vulgaris. The experiment in a line: Antibacterial (Proteus vulgaris CN329) activity compared to trimethoprim. Format: functional. In short, it runs like this:
as §1

Series [5] deals with Staphylococcus aureus. The experiment in a line: Antibacterial (Staphylococcus aureus CN491) activity compared to trimethoprim. Type of series: functional. In short, it runs like this: as §1
A further series relates to Phocaeicola vulgatus. As to the kind of experiment: Ratio of antibacterial (Bacteroides vulgatus) activities compared to that of trimethoprim and metronidazole. Format: functional.
For series [6], the system named is Escherichia coli. As to the kind of experiment: Antibacterial (Escherichia coli) activity compared to trimethoprim. Type of series: functional. In short, it runs like this: as §1
A short description of series [7]: Half-life in dogs Plasma. Particulars: dog. Format: ADME, organism-based, Canis lupus familiaris. In short, it runs like this:
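Two fasted (18 h) male beagles received 5 mg/kg […] (free base), co-dosed with 5 mg/kg trimethoprim in propylene glycol. Jugular plasma was sampled from 0.17 to 24 h. Drug was extracted, separated by TLC and read by fluorescence densitometry. t1/2 came from least-squares linear regression of the postabsorption segment of the plasma curve.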

Series [8] has as its system Bacteroides thetaiotaomicron. As to the kind of experiment: Ratio of antibacterial (Bacteroides thetaiotaomicron) activities compared to that of trimethoprim and metronidazole. Type of series: functional.
In the next series the test system is Fusobacterium nucleatum. As to the kind of experiment: Ratio of antibacterial (Fusobacterium nucleatum) activities compared to that of trimethoprim and metronidazole. Format: functional.
A further series concerns Serratia marcescens. The experiment in a line: Antibacterial (Serratia marcescens CN2398) activity compared to trimethoprim. Format: functional. In short, it runs like this:
as §1

The target in series [9] is T1, Dihydrofolate reductase (Rattus norvegicus, UniProt Q920D2).
T1 sequence (Q920D2 whole entry): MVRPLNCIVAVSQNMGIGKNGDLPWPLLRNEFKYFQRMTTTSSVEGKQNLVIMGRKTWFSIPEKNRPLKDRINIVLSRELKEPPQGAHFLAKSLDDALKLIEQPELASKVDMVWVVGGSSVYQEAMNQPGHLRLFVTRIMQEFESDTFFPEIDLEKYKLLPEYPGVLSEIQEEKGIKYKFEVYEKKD
As to the kind of experiment: In vitro inhibition of rat liver dihydrofolate reductase. The note with it: read-out: I50.

For series [10], the system named is Mycolicibacterium smegmatis. As to the kind of experiment: Antibacterial (Mycobacterium smegmatis S3254) activity compared to trimethoprim. Format: functional. In short, it runs like this: as §1
Series [11] relates to Klebsiella aerogenes. As to the kind of experiment: Antibacterial (Enterobacter aerogenes 2201/86) activity compared to trimethoprim. Format: functional. In short, it runs like this: as §1
The next series relates to Pasteurella multocida. The experiment in a line: Antibacterial (Pasteurella multocides ATCC 6587) activity compared to trimethoprim. Type of series: functional. In short, it runs like this:
as §1

The target in series [12] is Dihydrofolate reductase (Staphylococcus aureus, UniProt P0A017). As to the kind of experiment: Antibacterial activity against Staphylococcus aureus DHFR. In short, it runs like this:
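S. aureus (strain S8862) DHFR was partially purified by ammonium sulfate fractionation and gel filtration. The assay used 0.1 M imidazole chloride pH 6.4, 12 mM mercaptoethanol, 60 µM NADPH and 45 µM dihydrofolate at 30 °C, read at 340 nm. Enzyme, NADPH and inhibitor were preincubated 2 min before dihydrofolate was added. I50 came from % inhibition vs log[inhibitor] plots of steady-state velocities.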

Series [13] concerns Streptococcus pyogenes. As to the kind of experiment: Ratio of antibacterial (Streptococcus pyogenes CN10) activities of compound and trimethoprim.
The subject of a further series is Shigella dysenteriae. As to the kind of experiment: Ratio of antibacterial (Shigella dysentariae CN513) activities of compound and trimethoprim. Type of series: functional.
The target in series [14] is T2, Dihydrofolate reductase (Escherichia coli, UniProt P0ABQ4).
T2 sequence (P0ABQ4 whole entry): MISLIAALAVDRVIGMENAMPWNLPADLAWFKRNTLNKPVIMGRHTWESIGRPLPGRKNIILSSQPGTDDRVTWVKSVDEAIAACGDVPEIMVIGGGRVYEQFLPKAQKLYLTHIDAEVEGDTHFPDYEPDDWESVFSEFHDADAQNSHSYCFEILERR
As to the kind of experiment: In vitro inhibition of dihydrofolate reductase of Escherichia coli. Particulars: read-out: I50. In short, it runs like this: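 The E. coli DHFR assay contained 1 nM enzyme, with the lower limit for I50 arbitrarily set at 2 nM. I50 was estimated from plots of % inhibition of steady-state velocity vs log inhibitor concentration.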

Series [15] has as its target Bifunctional dihydrofolate reductase-thymidylate synthase (Plasmodium berghei str. ANKA, UniProt Q27713). The experiment in a line: In vitro inhibition of dihydrofolate reductase of Plasmodium berghei. Particulars: read-out: I50.
Series [16] relates to Klebsiella pneumoniae. The experiment in a line: Ratio of antibacterial (Klebsiella pneumoniae CN3632) activities of compound and trimethoprim. Format: functional. In short, it runs like this: as §1
Series [17] relates to Staphylococcus aureus. As to the kind of experiment: Ratio of antibacterial (Staphylococcus aureus CN491) activities of compound and trimethoprim. Type of series: functional. In short, it runs like this:
as §1

The test system of series [18] is Klebsiella aerogenes. As to the kind of experiment: Ratio of antibacterial (Enterobacter aerogenes, 2201/86) activities of compound and trimethoprim. Format: functional. In short, it runs like this:
as §1

In series [19] the test system is Proteus vulgaris. The experiment in a line: Ratio of antibacterial (Proteus vulgaris CN329) activities of compound and trimethoprim. Format: functional. In short, it runs like this: as §1
Series [20] has as its system Escherichia coli. As to the kind of experiment: Ratio of antibacterial (Escherichia coli CN314) activities of compound and trimethoprim. Format: functional.
The next series relates to Salmonella. The experiment in a line: Ratio of antibacterial (Salmonella typhi CN512) activities of compound and trimethoprim. Format: functional, salmonella typhosa.

In brackets after ≈: the same amount, converted by molar mass.

Chain of Bifunctional dihydrofolate reductase-thymidylate synthase (Q27713 whole entry): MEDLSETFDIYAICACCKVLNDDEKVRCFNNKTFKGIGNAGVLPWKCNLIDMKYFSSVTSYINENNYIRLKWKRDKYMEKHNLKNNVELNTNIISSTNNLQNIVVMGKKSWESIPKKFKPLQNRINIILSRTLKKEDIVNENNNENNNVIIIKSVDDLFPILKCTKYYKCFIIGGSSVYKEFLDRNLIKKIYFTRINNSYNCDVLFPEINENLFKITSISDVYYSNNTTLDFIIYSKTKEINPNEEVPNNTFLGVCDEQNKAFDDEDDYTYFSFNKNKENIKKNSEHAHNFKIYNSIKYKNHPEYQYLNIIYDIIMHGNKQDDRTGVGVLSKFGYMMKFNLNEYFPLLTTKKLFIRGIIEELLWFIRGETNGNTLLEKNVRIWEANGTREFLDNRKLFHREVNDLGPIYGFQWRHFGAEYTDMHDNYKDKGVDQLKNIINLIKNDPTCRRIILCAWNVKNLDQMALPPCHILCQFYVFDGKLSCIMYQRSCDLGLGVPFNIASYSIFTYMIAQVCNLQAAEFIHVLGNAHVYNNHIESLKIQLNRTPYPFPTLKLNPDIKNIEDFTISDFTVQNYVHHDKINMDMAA
Chain of Dihydrofolate reductase (Staphylococcus aureus, UniProt P0A017) (P0A017 whole entry): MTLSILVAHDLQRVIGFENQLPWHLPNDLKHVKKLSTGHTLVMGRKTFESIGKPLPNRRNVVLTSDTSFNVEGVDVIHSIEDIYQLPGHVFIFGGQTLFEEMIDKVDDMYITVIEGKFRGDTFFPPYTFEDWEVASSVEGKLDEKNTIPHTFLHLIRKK

What is called MIC is the lowest concentration that inhibits growth of the organism. What is called half-life is how long it takes for the measured level to halve. Take `C=CCc1cc(Cc2cnc(N)nc2N)cc(OC)c1OC`: the MIC was over 25 mg/L in the series with Clostridium perfringens; 0.3 mg/L (≈ 0.999 µM) in the series on Streptococcus pyogenes [1]; 10 mg/L (≈ 33.3 µM) with Klebsiella pneumoniae [2]; over 25 mg/L with Clostridioides difficile; 3 mg/L (≈ 9.99 µM) in [3]; 10 mg/L (≈ 33.3 µM) in the series on Shigella flexneri. Besides, the MIC stood at 10 mg/L (≈ 33.3 µM) against Proteus vulgaris [4]; 0.1 mg/L (≈ 0.333 µM) against Staphylococcus aureus [5]; 1.6 mg/L in the series on Phocaeicola vulgatus; 6 mg/L (≈ 20 µM) in the series with Escherichia coli [6]; 1.6 mg/L in [8]; 0.4 mg/L in the series on Fusobacterium nucleatum. In addition, the MIC came to 3 mg/L (≈ 9.99 µM) with Serratia marcescens, 3 mg/L (≈ 9.99 µM) in [10], 10 mg/L (≈ 33.3 µM) in the series with Klebsiella aerogenes [11] and 10 mg/L (≈ 33.3 µM) with Pasteurella multocida. In addition, the half-life in series [7] was 50.4 min. For the same compound, the IC50 at Dihydrofolate reductase [9] came out at 50 µM.
Regarding `CCOc1cc(Cc2cnc(N)nc2N)cc(OC)c1OC`, the MIC in the series on Streptococcus pyogenes [1] was 0.3 mg/L (≈ 0.986 µM); in the series with Klebsiella pneumoniae [2] it was 1 mg/L (≈ 3.29 µM); in [3], 1 mg/L (≈ 3.29 µM); in the series on Shigella flexneri, 1 mg/L (≈ 3.29 µM); in the series on Proteus vulgaris [4], 1 mg/L (≈ 3.29 µM); against Staphylococcus aureus [5], 0.3 mg/L (≈ 0.986 µM). Besides, the MIC in the series on Escherichia coli [6] is 2.6 mg/L (≈ 8.54 µM); with Serratia marcescens it was 3 mg/L (≈ 9.86 µM); in [10] it was 1 mg/L (≈ 3.29 µM); with Klebsiella aerogenes [11] it was 1 mg/L (≈ 3.29 µM); against Pasteurella multocida, 1 mg/L (≈ 3.29 µM). The same compound gave a half-life in series [7] of 188 min. In addition, at Dihydrofolate reductase [9], the IC50 was determined as 140 µM.
In general, Ki refers to the equilibrium dissociation constant of an inhibitor or competing ligand from its target. High values mean weaker binding, low ones tighter binding. On to `C=CCc1cc(Cc2cnc(N)nc2N)cc(CC=C)c1OC`, for which the MIC in the series with Clostridium perfringens is 25 mg/L; in the series with Streptococcus pyogenes [1] it was 1 mg/L (≈ 3.22 µM); against Klebsiella pneumoniae [2] it was over 10 mg/L; in the series with Clostridioides difficile it was over 25 mg/L; in [3], 100 mg/L (≈ 322 µM); in the series with Shigella flexneri it was 100 mg/L (≈ 322 µM). The MIC is 100 mg/L (≈ 322 µM) against Proteus vulgaris [4]; 5 mg/L (≈ 16.1 µM) in the series with Staphylococcus aureus [5]; 0.2 mg/L in the series on Phocaeicola vulgatus; 72 mg/L (≈ 232 µM) with Escherichia coli [6]; 0.2 mg/L in series [8]; 0.8 mg/L in the series with Fusobacterium nucleatum. For the same compound, the MIC is over 10 mg/L with Serratia marcescens, 10 mg/L (≈ 32.2 µM) in series [10], 100 mg/L (≈ 322 µM) with Klebsiella aerogenes [11] and 20 mg/L (≈ 64.4 µM) in the series with Pasteurella multocida. This compound yielded a Ki at Dihydrofolate reductase [12] of 0.0021 µM. Further, the IC50 at Dihydrofolate reductase [9] was found to be 18 µM.
Turning to `C=CCc1cc(Cc2cnc(N)nc2N)cc(OC)c1O`, the MIC in the series with Clostridium perfringens is over 25 mg/L; against Streptococcus pyogenes [1] it was 1 mg/L (≈ 3.49 µM); against Klebsiella pneumoniae [2], 0.3 mg/L (≈ 1.05 µM); in the series with Clostridioides difficile, over 25 mg/L; in series [3], 3 mg/L (≈ 10.5 µM); in the series with Shigella flexneri, 1 mg/L (≈ 3.49 µM). For the same compound, the MIC in the series on Proteus vulgaris [4] is 3 mg/L (≈ 10.5 µM); with Staphylococcus aureus [5] it was 0.3 mg/L (≈ 1.05 µM); in the series with Phocaeicola vulgatus it was 1.6 mg/L; with Escherichia coli [6], 1 mg/L (≈ 3.49 µM); in [8], 1.6 mg/L; with Fusobacterium nucleatum, 0.2 mg/L. Further, the MIC against Serratia marcescens was determined as 3 mg/L (≈ 10.5 µM); in [10], 3 mg/L (≈ 10.5 µM); in the series with Klebsiella aerogenes [11] it was 1 mg/L (≈ 3.49 µM); with Pasteurella multocida, 1 mg/L (≈ 3.49 µM). In addition, in series [7], the half-life was 42 min. The IC50 at Dihydrofolate reductase [9] was determined as 14.7 µM.
As for `CCCc1cc(Cc2cnc(N)nc2N)cc2c1OC(C)(C)C2`, the MIC in the series with Streptococcus pyogenes [13] came out at 3 mg/L; with Shigella dysenteriae it was 300 mg/L; in the series on Klebsiella pneumoniae [16], 100 mg/L; in the series with Staphylococcus aureus [17], 3 mg/L; with Klebsiella aerogenes [18] it was 100 mg/L; with Proteus vulgaris [19], 100 mg/L. Further, the values for the MIC in the series with Escherichia coli [20] and in the series with Salmonella were 100 mg/L and 300 mg/L, respectively. The IC50 at Dihydrofolate reductase [14] was determined as 0.28 µM; in series [15], 0.24 µM; on Dihydrofolate reductase [9] it was 9.9 µM.
`CCCc1cc(Cc2cnc(N)nc2N)cc2c1OC(C)C2C` (centres undefined): the MIC in the series on Streptococcus pyogenes [13] is 1 mg/L; in the series with Shigella dysenteriae, 100 mg/L; in the series with Klebsiella pneumoniae [16], 100 mg/L; in the series with Staphylococcus aureus [17], 1 mg/L; in the series on Klebsiella aerogenes [18], 30 mg/L; with Proteus vulgaris [19], 100 mg/L. Also, the figures for the MIC in the series with Escherichia coli [20] and in the series with Salmonella were 30 mg/L and 100 mg/L, respectively. In addition, the IC50 on Dihydrofolate reductase [14] came out at 0.013 µM; in series [15], 0.012 µM; on Dihydrofolate reductase [9] it was 2.04 µM.
